From ChEMBL document CHEMBL4017520, “Discovery, Structure-Activity Relationship, and Antiparkinsonian Effect of a Potent and Brain-Penetrant Chemical Series of Positive Allosteric Modulators of Metabotropic Glutamate Receptor 4” (J Med Chem, 2017) come the findings set out here.

For series [1], the system named is Brain. The series can be described thus: Fraction unbound in Sprague-Dawley rat brain at 30 mg/kg, ip after 30 mins. The following applies: in vivo, 0.5 h. It counts as ADME, organism-based.
A short description of series [2]: Drug uptake in Sprague-Dawley rat brain at 10 mg/kg, po after 60 mins post dose administered as single dose by LC-MS/MS analysis. It counts as ADME, organism-based. As to conditions: read-out: Drug uptake. The essentials:
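Rats given a single oral dose of 10 mg/kg. Brain concentrations were measured at 30, 60 and 90 min postdose, and brain AUC0–inf was determined. Values are the mean of three rats. Lower limit of quantification was 1 ng/mL.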

Series [3] can be described thus: AUC (0 to infinity) in Sprague-Dawley rat at 1 mg/kg, iv administered as single dose by LC-MS/MS analysis. Format: ADME, organism-based. The following applies: in vivo. Further details: dose 1 mg/kg, route intravenous, time infinity.
Series [4] concerns Brain. Briefly: Fraction unbound in Sprague-Dawley rat brain at 30 mg/kg, ip after 60 mins. It counts as ADME, organism-based. The following applies: in vivo, 1 h.
Series [5] can be described thus: Drug uptake in Sprague-Dawley rat brain at 10 mg/kg, po after 30 mins post dose administered as single dose by LC-MS/MS analysis. The following applies: read-out: Drug uptake. Format: ADME, organism-based. Summed up: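 Rats given a single oral dose of 10 mg/kg. The first plasma sample was taken at 15 min, and sampling continued to 24 h postdose. Brain was sampled at 30 min. Values are the mean (±SEM) of 3 rats.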

Series [6] deals with Amine oxidase [flavin-containing] B (Homo sapiens, UniProt P27338). Briefly: Activity at MAO-B (unknown origin) up to 10 uM. Format: ADME.
The test system of a further series is Mus musculus. Briefly: Half life in C57BL/6 mouse at 2 mg/kg, iv administered as single dose by LC-MS/MS analysis. It counts as ADME, organism-based. The following applies: in vivo. Summed up: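 Single iv dose, 1 mg/kg in rat or 2 mg/kg in mouse; plasma PK parameters derived; brain/plasma ratio taken at 1 h postdose (rat) or 30 min postdose (mouse). Mean of 3 rats; 2 mice for mouse Cmax and brain/plasma.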

Series [7] in a line: Tmax in Sprague-Dawley rat plasma at 10 mg/kg, ip administered as single dose by LC-MS/MS analysis. It counts as ADME, organism-based. Summed up:
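Single-dose plasma PK after ip (10 or 30 mg/kg) or oral (10 mg/kg) dosing in rats, and oral 10 mg/kg dosing in mice. […] Values are mean ±SEM of 3 rats or 2 mice.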

Series [8] is described as follows: Volume of distribution in Sprague-Dawley rat at 1 mg/kg, iv administered as single dose by LC-MS/MS analysis. Format: ADME, organism-based. The following applies: in vivo. The essentials:
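Single intravenous dose: rats 1 mg/kg, mice 2 mg/kg. Plasma concentration–time data yielded Cmax, t1/2, AUC0−∞, plasma clearance and volume of distribution. Values are mean ±SEM of 3 animals.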

Series [9] is described as follows: Half life in Sprague-Dawley rat plasma at 10 mg/kg, ip administered as single dose by LC-MS/MS analysis. It counts as ADME, organism-based. Summed up: (§1)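 Single dose ip (10 or 30 mg/kg, rat) or oral (10 mg/kg, rat or mouse); plasma Cmax, Tmax, half-life, AUC0−inf derived; brain concentration and brain/plasma ratio at 30 min postdose. Mean of 3 rats or 2 mice.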

In series [10] the target is Metabotropic glutamate receptor 4 (Homo sapiens, UniProt Q14833). The series can be described thus: Positive allosteric modulation of recombinant human mGlu4 receptor expressed in HEK293 cells co-expressing Gi/Gq assessed as increase in glutamate-induced calcium flux preincubated for 10 mins followed by glutamate addition measured for 3 mins by Fluo4-AM dye based fluorescence assay. Format: functional, cell-based. The following applies: read-out: EC50.

Series [11] deals with Brain. The series can be described thus: Fraction unbound in Sprague-Dawley rat brain at 30 mg/kg, ip after 240 mins. Format: ADME, organism-based. The following applies: in vivo, 4 h.
Series [12] in a line: Ratio of fraction unbound in Sprague-Dawley rat brain at 30 mg/kg, ip after 60 mins to EC50 for rat mGlu4 receptor expressed in HEK293 cells.
Series [13] deals with Metabotropic glutamate receptor 4 (Rattus norvegicus, UniProt P31423). The series can be described thus: Positive allosteric modulation of rat mGlu4 receptor expressed in HEK293 cells co-expressing Gi/Gq assessed as increase in glutamate-induced calcium flux preincubated for 10 mins followed by glutamate addition measured for 3 mins by Fluo4-AM dye based fluorescence assay. Format: functional, cell-based. Background: Calcium flux is commonly read through the fluorescence of an indicator in the cells.

The nature of series [14]: Plasma concentration in Sprague-Dawley rat at 30 mg/kg, ip after 60 mins. Format: ADME, organism-based. Summed up:
(§2)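 Rats dosed 30 mg/kg ip; plasma sampled over time, brain measured at 30 and 60 min; brain/plasma ratio averaged over 30 and 60 min.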

A short description of series [15]: Drug uptake in Sprague-Dawley rat brain at 10 mg/kg, ip after 30 mins post dose administered as single dose by LC-MS/MS analysis. As to conditions: read-out: Drug uptake. Format: ADME, organism-based. The essentials:
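Rats dosed ip at 10 or 30 mg/kg. Plasma Cmax, Tmax, half-life and AUC0–inf were determined. Brain concentration was measured 30 min postdose, and brain/plasma ratio was taken at 30 min. Values are the mean (±SEM) of 3 rats.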

The nature of series [16]: Activity at COMT (unknown origin) up to 10 uM. Format: ADME. The following applies: human.
The nature of series [17]: Plasma concentration in Sprague-Dawley rat at 30 mg/kg, ip after 120 mins. It counts as ADME, organism-based. The essentials: as §2
The nature of series [18]: Ratio of drug level in Sprague-Dawley rat brain to plasma at 30 mg/kg, ip after 30 mins post dose administered as single dose by LC-MS/MS analysis. It counts as ADME, organism-based. As to conditions: read-out: BPR. The essentials: as §1
Series [19] is described as follows: Plasma concentration in Sprague-Dawley rat at 30 mg/kg, ip after 240 mins. It counts as ADME, organism-based. The essentials:
as §2

Series [20] can be described thus: Ratio of drug level in Sprague-Dawley rat brain to plasma at 10 mg/kg, po after 30 mins post dose administered as single dose by LC-MS/MS analysis. It counts as ADME, organism-based. As to conditions: read-out: BPR. The essentials: as §1
The species entered for series [21] is Rattus norvegicus. The series can be described thus: Activity at kainate glutamate receptor in rat cerebral cortex at 10 uM. The essentials: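 Inhibition of orthosteric ligand binding to NMDA, AMPA and kainate receptors on rat cerebral cortex membranes, tested up to 10 μM.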
Series [22] relates to Rattus norvegicus. Briefly: Protection against 6-OHDA induced parkinsonian motor deficit in Sprague-Dawley rat assessed as increase in slow activity at 30 mg/kg, ip after 28 days post surgery. Format: functional, organism-based. The essentials:
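Adult male Sprague−Dawley rats with bilateral 6-OHDA striatal lesions given compound 30 mg/kg ip or vehicle at T0; spontaneous locomotor activity (active time, slow activity, rearing) counted in 5-min bins versus pre-surgery vehicle; n = 10.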

For series [23], the target named is Mitogen-activated protein kinase kinase kinase 7 (Homo sapiens) (UniProt O43318). The series can be described thus: Inhibition of TAK1 (unknown origin) at 10 uM.
Series [24] addresses Adenosine receptor A2a (Homo sapiens) (UniProt P29274). Briefly: Positive allosteric modulation of A2A receptor (unknown origin) at 10 uM.
Series [25] has as its target Metabotropic glutamate receptor 7 (Homo sapiens) (UniProt Q14831). Briefly: Activity at human mGlu7 receptor expressed in HEK293 cells co-expressing Gi/Gq assessed as effect on LAP4-induced intracellular calcium level up to 10 uM after 10 mins by Fluo4-AM dye based fluorescence assay. It counts as functional, cell-based. Summed up: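 Human mGluR7 in transfected HEK293 cells loaded with Fluo4-AM. Compound was added for 10 min, followed by L-AP4 at EC20 or EC80 in place of glutamate, and calcium fluorescence was recorded for 3 min. Results are from at least two or three independent experiments.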

The target in series [26] is Interleukin-1 receptor-associated kinase 4 (Homo sapiens) (UniProt Q9NWZ3). Briefly: Inhibition of IRAK4 (unknown origin) at 10 uM.
Series [27] concerns the target Glycogen synthase kinase-3 beta (Homo sapiens) (UniProt P49841). Briefly: Inhibition of GSK3beta (unknown origin) at 10 uM.

The structures appear in SMILES notation. Activity calls are given as the source filed them. The calls are words filed in the database; no cut-off is given here.

Amine oxidase [flavin-containing] B, sequence (P27338 whole entry): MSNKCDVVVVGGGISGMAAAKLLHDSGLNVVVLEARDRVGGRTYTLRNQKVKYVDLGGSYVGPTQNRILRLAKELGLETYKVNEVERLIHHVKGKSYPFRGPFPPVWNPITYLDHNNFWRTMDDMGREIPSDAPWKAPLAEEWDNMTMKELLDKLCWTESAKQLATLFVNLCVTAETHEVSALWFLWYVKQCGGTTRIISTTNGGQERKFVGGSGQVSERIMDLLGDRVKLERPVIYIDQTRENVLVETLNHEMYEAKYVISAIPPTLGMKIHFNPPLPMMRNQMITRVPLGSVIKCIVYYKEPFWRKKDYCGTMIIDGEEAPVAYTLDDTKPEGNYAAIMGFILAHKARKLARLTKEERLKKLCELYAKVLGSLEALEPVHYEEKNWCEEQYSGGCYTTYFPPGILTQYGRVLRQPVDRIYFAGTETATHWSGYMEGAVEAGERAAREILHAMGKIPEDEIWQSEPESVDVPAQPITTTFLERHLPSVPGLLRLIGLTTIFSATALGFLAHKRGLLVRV
Metabotropic glutamate receptor 4 (Rattus norvegicus, UniProt P31423), sequence (P31423 whole entry): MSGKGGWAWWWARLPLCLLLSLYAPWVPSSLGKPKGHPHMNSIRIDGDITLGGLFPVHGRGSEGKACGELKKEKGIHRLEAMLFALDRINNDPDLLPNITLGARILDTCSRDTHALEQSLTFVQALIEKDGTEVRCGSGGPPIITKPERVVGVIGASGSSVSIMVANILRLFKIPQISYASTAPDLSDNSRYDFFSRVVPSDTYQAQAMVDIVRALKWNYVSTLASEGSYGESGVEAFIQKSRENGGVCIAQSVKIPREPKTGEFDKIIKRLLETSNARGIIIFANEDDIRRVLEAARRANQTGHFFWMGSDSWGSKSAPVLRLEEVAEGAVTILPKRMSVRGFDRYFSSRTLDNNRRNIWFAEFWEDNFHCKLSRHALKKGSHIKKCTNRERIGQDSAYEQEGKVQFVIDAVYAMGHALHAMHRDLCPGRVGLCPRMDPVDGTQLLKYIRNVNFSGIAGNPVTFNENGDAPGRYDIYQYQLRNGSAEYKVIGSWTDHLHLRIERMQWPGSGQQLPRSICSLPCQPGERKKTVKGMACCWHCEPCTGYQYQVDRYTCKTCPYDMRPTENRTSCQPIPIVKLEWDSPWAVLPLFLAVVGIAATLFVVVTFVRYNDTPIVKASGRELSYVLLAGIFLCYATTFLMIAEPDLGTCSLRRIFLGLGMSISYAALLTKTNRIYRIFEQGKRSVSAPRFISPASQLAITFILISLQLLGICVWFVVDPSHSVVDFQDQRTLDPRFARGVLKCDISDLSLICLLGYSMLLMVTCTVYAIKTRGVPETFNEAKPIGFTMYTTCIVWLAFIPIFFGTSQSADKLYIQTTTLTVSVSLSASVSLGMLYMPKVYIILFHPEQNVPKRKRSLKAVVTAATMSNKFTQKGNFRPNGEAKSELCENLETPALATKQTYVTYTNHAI
Glycogen synthase kinase-3 beta (Homo sapiens), sequence (P49841 whole entry, looked up): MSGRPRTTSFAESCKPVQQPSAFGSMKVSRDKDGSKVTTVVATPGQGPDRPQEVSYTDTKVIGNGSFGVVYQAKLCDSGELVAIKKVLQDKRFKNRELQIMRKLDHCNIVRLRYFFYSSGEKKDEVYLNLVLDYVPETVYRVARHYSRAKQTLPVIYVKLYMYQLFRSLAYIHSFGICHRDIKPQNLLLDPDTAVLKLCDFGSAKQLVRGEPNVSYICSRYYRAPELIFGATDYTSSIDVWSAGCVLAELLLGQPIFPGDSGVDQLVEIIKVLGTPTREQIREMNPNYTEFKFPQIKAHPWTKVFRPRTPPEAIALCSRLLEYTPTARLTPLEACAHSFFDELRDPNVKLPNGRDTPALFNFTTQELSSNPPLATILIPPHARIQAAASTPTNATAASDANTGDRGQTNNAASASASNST
Mitogen-activated protein kinase kinase kinase 7 (Homo sapiens), sequence (O43318 whole entry): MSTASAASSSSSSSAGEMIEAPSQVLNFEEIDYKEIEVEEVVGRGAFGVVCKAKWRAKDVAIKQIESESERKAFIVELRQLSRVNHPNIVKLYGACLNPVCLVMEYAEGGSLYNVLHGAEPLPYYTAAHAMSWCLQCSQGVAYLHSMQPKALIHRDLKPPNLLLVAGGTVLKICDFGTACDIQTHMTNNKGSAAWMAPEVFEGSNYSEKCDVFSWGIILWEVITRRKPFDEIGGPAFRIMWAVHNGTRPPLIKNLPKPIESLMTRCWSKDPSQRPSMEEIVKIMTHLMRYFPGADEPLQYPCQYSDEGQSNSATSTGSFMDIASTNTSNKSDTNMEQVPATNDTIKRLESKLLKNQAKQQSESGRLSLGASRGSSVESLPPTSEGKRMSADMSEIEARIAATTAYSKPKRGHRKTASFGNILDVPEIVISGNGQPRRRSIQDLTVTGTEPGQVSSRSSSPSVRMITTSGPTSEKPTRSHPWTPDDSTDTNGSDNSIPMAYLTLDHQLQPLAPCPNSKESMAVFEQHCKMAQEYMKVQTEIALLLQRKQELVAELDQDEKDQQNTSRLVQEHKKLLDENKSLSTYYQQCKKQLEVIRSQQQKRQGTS
Metabotropic glutamate receptor 4 (Homo sapiens, UniProt Q14833), sequence (Q14833 whole entry): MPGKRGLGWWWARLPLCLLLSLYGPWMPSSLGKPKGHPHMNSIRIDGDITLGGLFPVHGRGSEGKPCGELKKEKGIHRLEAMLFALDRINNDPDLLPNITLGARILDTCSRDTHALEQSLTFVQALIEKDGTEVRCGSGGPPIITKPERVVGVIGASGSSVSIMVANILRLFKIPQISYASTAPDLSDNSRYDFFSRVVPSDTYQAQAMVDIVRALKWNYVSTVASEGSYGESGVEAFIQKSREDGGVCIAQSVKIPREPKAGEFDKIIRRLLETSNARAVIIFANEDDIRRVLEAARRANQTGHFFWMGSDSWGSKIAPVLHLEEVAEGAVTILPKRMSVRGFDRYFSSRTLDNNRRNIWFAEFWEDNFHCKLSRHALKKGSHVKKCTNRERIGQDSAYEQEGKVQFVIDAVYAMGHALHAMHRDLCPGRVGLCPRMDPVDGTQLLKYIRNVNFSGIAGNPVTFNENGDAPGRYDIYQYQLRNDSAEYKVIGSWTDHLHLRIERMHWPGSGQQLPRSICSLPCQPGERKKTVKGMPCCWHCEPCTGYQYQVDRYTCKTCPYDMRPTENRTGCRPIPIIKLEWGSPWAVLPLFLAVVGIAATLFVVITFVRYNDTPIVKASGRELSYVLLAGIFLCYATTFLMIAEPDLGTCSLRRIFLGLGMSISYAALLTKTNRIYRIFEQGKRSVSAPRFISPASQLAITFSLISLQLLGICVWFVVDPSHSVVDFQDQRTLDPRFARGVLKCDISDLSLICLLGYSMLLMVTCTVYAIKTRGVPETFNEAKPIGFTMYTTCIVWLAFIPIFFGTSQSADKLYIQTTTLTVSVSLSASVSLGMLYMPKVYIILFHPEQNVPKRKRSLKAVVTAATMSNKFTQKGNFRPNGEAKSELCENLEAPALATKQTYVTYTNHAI
Metabotropic glutamate receptor 7 (Homo sapiens), sequence (Q14831 whole entry): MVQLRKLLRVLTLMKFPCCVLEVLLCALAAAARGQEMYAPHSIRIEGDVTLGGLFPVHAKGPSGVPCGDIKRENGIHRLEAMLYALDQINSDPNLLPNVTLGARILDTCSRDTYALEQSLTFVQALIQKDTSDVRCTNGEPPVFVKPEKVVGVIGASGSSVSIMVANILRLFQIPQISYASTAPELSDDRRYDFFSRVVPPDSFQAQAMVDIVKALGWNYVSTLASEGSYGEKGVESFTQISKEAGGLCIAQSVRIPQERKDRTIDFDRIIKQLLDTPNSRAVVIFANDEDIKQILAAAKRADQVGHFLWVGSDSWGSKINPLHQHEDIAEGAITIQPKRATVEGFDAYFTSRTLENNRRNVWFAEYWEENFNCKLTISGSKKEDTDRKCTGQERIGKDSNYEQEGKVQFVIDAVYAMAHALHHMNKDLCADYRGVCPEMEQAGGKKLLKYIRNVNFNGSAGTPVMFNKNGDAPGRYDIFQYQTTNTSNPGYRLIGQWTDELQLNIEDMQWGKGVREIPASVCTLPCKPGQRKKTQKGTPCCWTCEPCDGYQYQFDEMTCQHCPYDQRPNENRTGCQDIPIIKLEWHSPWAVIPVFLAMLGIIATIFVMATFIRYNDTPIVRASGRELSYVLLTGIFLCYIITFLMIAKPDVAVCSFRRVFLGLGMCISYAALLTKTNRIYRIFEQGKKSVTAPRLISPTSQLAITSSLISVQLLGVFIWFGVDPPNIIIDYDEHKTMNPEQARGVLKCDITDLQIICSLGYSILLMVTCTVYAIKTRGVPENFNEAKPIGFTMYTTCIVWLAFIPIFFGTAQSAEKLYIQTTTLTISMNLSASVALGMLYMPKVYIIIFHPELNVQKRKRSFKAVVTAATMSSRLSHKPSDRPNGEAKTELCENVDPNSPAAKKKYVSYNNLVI
Interleukin-1 receptor-associated kinase 4 (Homo sapiens), sequence (Q9NWZ3 whole entry): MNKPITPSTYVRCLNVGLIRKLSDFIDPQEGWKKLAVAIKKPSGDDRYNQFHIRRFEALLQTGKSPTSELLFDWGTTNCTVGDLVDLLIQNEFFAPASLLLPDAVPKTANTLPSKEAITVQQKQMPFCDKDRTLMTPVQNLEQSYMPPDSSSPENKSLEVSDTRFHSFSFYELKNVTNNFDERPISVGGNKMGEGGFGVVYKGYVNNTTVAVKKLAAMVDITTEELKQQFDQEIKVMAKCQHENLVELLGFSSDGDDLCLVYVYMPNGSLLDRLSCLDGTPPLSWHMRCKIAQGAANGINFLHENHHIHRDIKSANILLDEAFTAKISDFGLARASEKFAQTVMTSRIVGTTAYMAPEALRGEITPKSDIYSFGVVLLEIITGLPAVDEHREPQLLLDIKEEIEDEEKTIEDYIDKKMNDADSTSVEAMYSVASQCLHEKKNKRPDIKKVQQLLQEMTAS

The term AUC(0-inf) denotes total exposure, with the tail of the curve extrapolated. Read a high AUC(0-inf) as more exposure. The Tmax is the time at which the peak concentration occurs. What is called Vd is a proportionality between amount in the body and measured concentration, not a real space. One may read the half-life as the time in which the quantity being followed falls by half. By EC50 is commonly meant the concentration needed to bring the measured effect to its halfway point. For `O/N=c1\cc(-c2cc3cccn3cn2)oc2ccc(OCCN3CCOCC3)cc12` [listing 1 of 2 here], the “Drug uptake(free)” value in the series with Brain [1] was 173 ng/g; in the series on Brain [4], 91 ng/g; in the series with Brain [11] it was 2 ng/g. Besides, the concentration at 1 h in series [2] is 262 ng/g; in [14], 3560 ng/mL. Further, the AUC(0-inf) in series [3] came to 166 ng·h/mL. Also, the results for the concentration at 0.5 h in series [5] and in series [15] were 454 ng/g and 5650 ng/g, respectively. The Activity result in [6] and in [16] was “Not Active” in each case. This compound also showed a t1/2 in the series on Mus musculus of 12 min. The time to peak (Tmax) in [7] was 15 min. This compound displayed a Vd in series [8] of 6.5 L/kg. In series [9], this compound had a half-life of 240 min. The values for the concentration giving a half-maximal response (EC50) in series [10] and in series [13] were 46 nM and 27 nM, respectively. Moreover, the Ratio in series [12] worked out at 7.6. The compound further showed a concentration at 2 h in series [17] of 535 ng/mL. In addition, the Kp at 0.5 h in series [18] is 3.1; in series [20] it was 2.3. The concentration at 4 h in series [19] was 99 ng/mL.
On to `O/N=c1\cc(-c2cc3cccn3cn2)oc2ccc(OCCN3CCOCC3)cc12` [listing 2 of 2 here], for which the result (in the series filed under Rattus norvegicus [21]; in series [24]; in [25]) was inactive. Besides, in the series on Rattus norvegicus [22], the outcome was Active. Besides, the inhibition entry in [23], in [26] and in [27] was “inactive” in each case.
